In publication PMC5553283 (Journal of natural products, 2017):

Assays:
[1] = Hydrolysis of the C-15 acetoxy group of AF to AJ; format: physicochemical; conditions: serum in vitro
[2] = tested on: SCC-4 xenografts; test: Antitumor efficacy of intratumorally administered taccalonolides; format: in vivo; conditions: intratumoral
[3] = human, microsomes
[4] = tested on: murine xenograft models of breast cancer; conditions: systemic i.p. injection ref 23, 25; cited from earlier work
[5] = In vivo pharmacokinetic assessment in mice, plasma LC-MS; conditions: 300 µg IV, mouse plasma
In short: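 Female athymic nude mice, 6–7 weeks, got a single 300 µg tail-vein bolus in 100 µL PBS/5% ethanol. Blood was taken by cardiac puncture under CO2 anaesthesia pre-dose, at end of infusion, 0.25, 0.5, 1 and 2 h (3–5 mice/time point). EDTA plasma (1,200 rcf, 10 min), 100 µL extracted into 1 mL cold ethyl acetate. Quantified against 1/X2-weighted linear calibration. Non-compartmental AUC by linear trapezoid, extrapolated to infinity.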

| rate of clearance (microsomal intrinsic clearance) [3] | NADPH-dependent intrinsic clearance ([3]; pH 7.4) [µL/min/mg] | Compound | hydrolysis of the C-15 acetoxy group [1] | weight loss or other toxicities ([2]; two 40 µg injections on days 0 and 3) | NADPH-free intrinsic clearance ([3]; pH 7.4) [µL/min/mg] | antitumor efficacy on systemic administration [4] | effect on tumor growth ([2]; 20 µg total dose) | effect on tumor growth ([2]; 80 µg total dose, over the course of the trial) | drug in the plasma 120 min after injection [5] |
| --- | --- | --- | --- | --- | --- | --- | --- | --- | --- |
| – | – | CC(=O)O[C@@H]1[C@H]2[C@H]3[C@H]([C@H](OC(C)=O)[C@H](OC(C)=O)[C@]2(C)[C@H]2[C@H](C)[C@H]4O[C@]45OC(=O)[C@@](C)(O)[C@]5(C)[C@H]12)[C@]1(C)[C@H](C[C@@H]2O[C@@H]2[C@@H]1OC(C)=O)C(=O)[C@@H]3O [taccalonolide AF] | observed | no associated weight loss or other toxicities | 0 | demonstrated antitumor efficacy | – | – | – |
| – | – | CC(=O)O[C@H]1[C@H]2[C@H]([C@@H]3[C@@H](O)[C@@H]4[C@H]([C@H](C)[C@H]5O[C@]56OC(=O)[C@@](C)(O)[C@]46C)[C@@]3(C)[C@H]1OC(C)=O)[C@@H](O)C(=O)[C@H]1C[C@@H]3O[C@@H]3[C@H](OC(C)=O)[C@]21C [taccalonolide AJ] | – | – | – | no evidence of antitumor efficacy | no inhibition of tumor growth | robust and prolonged inhibition of tumor growth | no drug detectable |
| no clearance | 0 | CC(=O)CC(c1ccccc1)c1c(O)c2ccccc2oc1=O (centres unmarked) [warfarin] | – | – | 0 | – | – | – | – |
